Results as given in ChEMBL document CHEMBL4118273, “Design, Synthesis, and Biological Evaluation of Pyrimido[4,5- d]pyrimidine-2,4(1 H,3 H)-diones as Potent and Selective Epidermal Growth Factor Receptor (EGFR) Inhibitors against L858R/T790M Resistance Mutation” (J Med Chem, 2018).

How the values were obtained:
[1] = Oral bioavailability in ICR mouse at 10 mg/kg by LC-MS/MS analysis; assay type: ADME, organism-based; conditions: in vivo
[2] = Half life in mouse liver microsomes at 0.1 uM after 60 mins in presence of NADPH by LC-MS/MS analysis; assay type: ADME, microsome
Outline: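 Human or mouse liver microsomes (0.33 mg/mL protein) in 0.1 M Tris/HCl pH 7.4 with 5 mM MgCl2, 1 mM NADPH, 0.01% DMSO and 0.005% BSA; test compound at 0.1 µM final, 37 °C for 60 min. Aliquots at 0, 7, 17, 30 and 60 min quenched by methanol precipitation, centrifuged and analysed by LC-MS/MS.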

[3] = Tmax in ICR mouse at 1 mg/kg, iv by LC-MS/MS analysis; assay type: ADME, organism-based; conditions: in vivo
[4] = target: Cytochrome P450 2D6 (Homo sapiens, UniProt P10635); assay: Inhibition of human CYP2D6 (unknown origin); assay type: ADME
Sequence of Cytochrome P450 2D6 (P10635 whole entry): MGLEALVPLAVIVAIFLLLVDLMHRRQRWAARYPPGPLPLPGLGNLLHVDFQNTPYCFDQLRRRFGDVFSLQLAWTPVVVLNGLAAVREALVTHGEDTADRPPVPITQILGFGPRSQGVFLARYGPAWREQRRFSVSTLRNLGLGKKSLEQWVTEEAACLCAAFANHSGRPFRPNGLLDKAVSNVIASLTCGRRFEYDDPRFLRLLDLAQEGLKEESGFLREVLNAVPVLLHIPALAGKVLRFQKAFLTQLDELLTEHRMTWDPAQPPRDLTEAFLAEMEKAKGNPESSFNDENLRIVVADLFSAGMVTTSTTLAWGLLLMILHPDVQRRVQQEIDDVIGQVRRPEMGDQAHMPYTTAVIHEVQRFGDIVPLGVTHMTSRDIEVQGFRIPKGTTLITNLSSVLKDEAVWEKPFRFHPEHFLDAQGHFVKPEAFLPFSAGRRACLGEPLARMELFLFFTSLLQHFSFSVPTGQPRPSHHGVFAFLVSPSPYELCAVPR

[5] = Efflux ratio of apparent permeability from apical to basolateral side in MDCK2 cells at 2 uM after 2.5 hrs by LC-MS/MS method; assay type: ADME, cell-based, Canis lupus familiaris, MDCK-II; conditions: dog, MDCK
[6] = target: Cytochrome P450 2C19 (Homo sapiens, UniProt P33261); assay: Inhibition of human CYP2C19 (unknown origin); assay type: ADME
Sequence of Cytochrome P450 2C19 (P33261 whole entry): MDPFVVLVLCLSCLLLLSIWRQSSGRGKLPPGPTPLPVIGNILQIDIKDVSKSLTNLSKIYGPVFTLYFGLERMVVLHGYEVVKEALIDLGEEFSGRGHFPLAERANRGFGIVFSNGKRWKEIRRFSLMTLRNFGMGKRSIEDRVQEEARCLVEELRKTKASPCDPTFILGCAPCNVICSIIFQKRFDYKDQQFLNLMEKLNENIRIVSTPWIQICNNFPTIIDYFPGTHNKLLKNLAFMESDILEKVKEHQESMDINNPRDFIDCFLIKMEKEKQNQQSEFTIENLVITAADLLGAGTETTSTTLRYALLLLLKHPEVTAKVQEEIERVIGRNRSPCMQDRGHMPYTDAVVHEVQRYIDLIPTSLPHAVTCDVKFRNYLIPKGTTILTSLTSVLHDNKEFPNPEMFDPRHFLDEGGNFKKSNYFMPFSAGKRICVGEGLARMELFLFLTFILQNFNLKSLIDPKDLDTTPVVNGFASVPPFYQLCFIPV

[7] = tested on: A-431; assay: Growth inhibition of human A431 cells xenografted in Balb/c mouse at 50 mg/kg/day, po for 14 days measured every 2 to 3 days during compound dosing relative to control; assay type: organism-based; conditions: A-431, po, read-out: GI
Outline: (§1)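 BALB/c mice, 4–6 weeks old, implanted subcutaneously in the right flank with about 2 × 10^6 H1975 or A431 cells grown in RPMI-1640 with 10% FBS. At 200–400 mm3 tumors, mice were randomized (six/group) and dosed orally once daily with vehicle or inhibitor for 14 days. Caliper volumes, V = L×W²/2, were taken every 2–3 days; means ± SEM, Student's t test vs vehicle.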

[8] = Tmax in ICR mouse at 10 mg/kg, po by LC-MS/MS analysis; assay type: ADME, organism-based; conditions: in vivo
[9] = tested on: A-431; assay: Cytotoxicity against human A431 cells harboring wild type EGFR assessed as reduction in cell viability after 72 hrs by SRB assay; assay type: cell-based; conditions: A-431, 72 h
Outline: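 Cell growth inhibition measured by sulforhodamine B colorimetric assay in H1975 (EGFR L858R/T790M) and A431 (overexpressed wild-type EGFR) cells; IC50 values are means ± SD of at least three independent determinations. Selectivity is taken as the A431:H1975 IC50 ratio.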

[10] = Cmax in ICR mouse at 10 mg/kg, po by LC-MS/MS analysis; assay type: ADME, organism-based; parameters: dose 10 mg/kg, route oral; conditions: in vivo
[11] = tested on: NCI-H1975; assay: Antitumor activity against human NCI-H1975 cells xenografted in Balb/c mouse assessed as tumor growth inhibition at 50 mg/kg/day, po once daily for 14 days measured every 2 to 3 days during compound dosing relative to control; assay type: functional; conditions: read-out: TGI; outline: as §1
[12] = Half life in ICR mouse at 1 mg/kg, iv by LC-MS/MS analysis; assay type: ADME, organism-based; conditions: in vivo
[13] = AUC (0 to t) in ICR mouse at 1 mg/kg, iv by LC-MS/MS analysis; assay type: ADME, organism-based; conditions: in vivo

Compound: C=CC(=O)Nc1cccc(-n2c(=O)n(C(C)C)c(=O)c3cnc(Nc4ccc(N5CCN(C)CC5)cc4OC)nc32)c1
- bioavailability [1]: 35%
- half-life at 0.1 µM [2]: 46.1 min
- Tmax [3]: 6 min
- IC50 [4]: > 50 µM
- efflux ratio at 2.5 h, 2 µM [5]: 9.1
- IC50 [6]: > 50 µM
- inhibition at 50 mg/kg [7]: 37%
- Tmax [8]: 120 min
- IC50 [9]: 1.56 µM
- Cmax [10]: 271 ng/mL
- inhibition in vivo at 50 mg/kg/day [11]: 73%
- half-life [12]: 54 min
- AUC(0-t) [13]: 181 ng·h/mL
